Reference: ChEMBL document CHEMBL4339222, “Covalent Inhibitors of Plasmodium falciparum Glyceraldehyde 3-Phosphate Dehydrogenase with Antimalarial Activity in Vitro” (ACS Med Chem Lett, 2019)
Active and inactive are the calls of the source. The rule behind the calls is not given here.

Legend:
[1] = tested on: Plasmodium falciparum; experiment: Inhibition of recombinant His-tagged Plasmodium falciparum GAPDH expressed in Escherichia coli assessed as reduction in NADH formation by measuring Kinact/Ki ratio in presence of NAD+, DL-glyceraldehyde 3-phosphate and GAPDH by spectrophotometry based Ferdinand assay
[2] = tested on: Plasmodium falciparum; experiment: Antimalarial activity against CQ-resistant Plasmodium falciparum W2 infected in human type A-positive red blood cells assessed as inhibition of parasite growth incubated for 72 hrs by spectrophotometry based parasite lactate dehydrogenase assay; assay type: functional, organism-based
Method in brief: (§1)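 pLDH assay on P. falciparum D10 and W2 blood-stage cultures exposed to compound for 72 h; chloroquine run as control. IC50 values are the mean of three separate experiments, each done in duplicate, with SD.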

[3] = tested on: Plasmodium falciparum; experiment: Antimalarial activity against CQ-susceptible Plasmodium falciparum D10 infected in human type A-positive red blood cells assessed as inhibition of parasite growth incubated for 72 hrs by spectrophotometry based parasite lactate dehydrogenase assay; assay type: functional, organism-based; method in brief: as §1
[4] = tested on: HMEC-1; experiment: Cytotoxicity in human HMEC1 cells assessed as reduction in cell viability incubated for 72 hrs by MTT assay; assay type: cell-based; conditions: HMEC-1, 72 h
Method in brief: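 Human endothelial HMEC-1 cells exposed to compound for 72 h, then viability read by MTT (tetrazolium reduction) assay. Values are the mean ± SD of three separate experiments, each run in duplicate.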

[5] = Selectivity index, ratio of IC50 for human HMEC1 cells to IC50 for antimalarial activity against CQ-resistant Plasmodium falciparum W2 infected in human type A-positive red blood cells; assay type: toxicity; conditions: read-out: Ratio IC50
Method in brief: (§2)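 SI taken as HMEC-1 IC50 divided by antiplasmodial IC50. […] Each value is the mean of three experiments done in duplicate, with SD.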

[6] = Selectivity index, ratio of IC50 for human HMEC1 cells to IC50 for antimalarial activity against CQ-susceptible Plasmodium falciparum D10 infected in human type A-positive red blood cells; assay type: toxicity; conditions: read-out: Ratio IC50; method in brief: as §2
[7] = Plasmodium falciparum, W2, 72 h, read-out: IC50
[8] = Plasmodium falciparum, D10, 72 h, read-out: IC50

Row | SMILES | Ratio [1] | IC50 [2, 7] [nM] | IC50 [3, 8] [nM] | IC50 [4] [nM] | selectivity ratio [5] | selectivity ratio [6] | IC50 [2] | IC50 [3]
1 | N[C@H](C(=O)NCc1ccccc1)[C@@H]1CC(Br)=NO1 | 0.6 s⁻¹ M⁻¹ | 480 | 360 | 14900 | 31 | 41.4 | – | –
2 | N[C@H](CSCc1ccccc1)[C@H]1CC(Br)=NO1 | 0.2 s⁻¹ M⁻¹ | – | – | – | – | – | Not Active | Not Active
3 | N[C@H](C(=O)NCCc1ccccc1)[C@@H]1CC(Br)=NO1 | 0.4 s⁻¹ M⁻¹ | 250 | 280 | > 100000 | > 400 | > 357 | – | –
4 | N[C@H](CS(=O)(=O)Cc1ccccc1)[C@H]1CC(Br)=NO1 | 1.6 s⁻¹ M⁻¹ | – | – | – | – | – | Not Active | Not Active
5 | N[C@H](COCc1ccccc1)[C@@H]1CC(Br)=NO1 | 2.6 s⁻¹ M⁻¹ | – | – | – | – | – | Not Active | Not Active
6 | COc1ccc(CNC(=O)[C@@H](N)[C@@H]2CC(Br)=NO2)cc1 | inactive | – | – | – | – | – | – | –
7 | N[C@H](C(=O)OCc1ccccc1)[C@@H]1CC(Br)=NO1 | 6.6 s⁻¹ M⁻¹ | 260 | 370 | > 65000 | > 250 | > 176 | – | –
8 | COC(=O)[C@@H](N)[C@@H]1CC(Br)=NO1 | 10.7 s⁻¹ M⁻¹ | 880 | 790 | 34800 | 39.5 | 44 | – | –
9 | N[C@H](C(=O)O)[C@@H]1CC(Br)=NO1 | 0.7 s⁻¹ M⁻¹ | 340 | 350 | 19700 | 57.9 | 56.3 | – | –
10 | N[C@H](CSCc1ccccc1)[C@@H]1CC(Br)=NO1 | 1.6 s⁻¹ M⁻¹ | – | – | – | – | – | Not Active | Not Active
11 | N[C@H](C(=O)NCc1ccc(F)cc1)[C@@H]1CC(Br)=NO1 | inactive | – | – | – | – | – | – | –
12 | CCN(CC)CCCC(C)Nc1ccnc2cc(Cl)ccc12 (configuration not stated) [CHLOROQUINE] | – | – | – | > 40000 | – | – | – | –
13 | N[C@H](CS(=O)(=O)Cc1ccccc1)[C@@H]1CC(Br)=NO1 | inactive | – | – | – | – | – | – | –
14 | N[C@H](C(=O)NCc1ccc([N+](=O)[O-])cc1)[C@@H]1CC(Br)=NO1 | 1.9 s⁻¹ M⁻¹ | 720 | 790 | 36100 | 50.1 | 45.7 | – | –
